Consider six compounds from ChEMBL document CHEMBL1129439, “Synthesis and in vitro characterization of N-[5-(4,5-dihydro-1H-imidazol-2-yl)-2-hydroxy-5,6,7,8- tetrahydronaphthalen-1-yl]methanesulfonamide and its enantiomers: a novel selective alpha 1A receptor agonist” (J Med Chem, 1996).

For assay [1], the target named is T1, Alpha-1B adrenergic receptor (Rattus norvegicus, UniProt P15823).
T1 sequence (P15823 whole entry): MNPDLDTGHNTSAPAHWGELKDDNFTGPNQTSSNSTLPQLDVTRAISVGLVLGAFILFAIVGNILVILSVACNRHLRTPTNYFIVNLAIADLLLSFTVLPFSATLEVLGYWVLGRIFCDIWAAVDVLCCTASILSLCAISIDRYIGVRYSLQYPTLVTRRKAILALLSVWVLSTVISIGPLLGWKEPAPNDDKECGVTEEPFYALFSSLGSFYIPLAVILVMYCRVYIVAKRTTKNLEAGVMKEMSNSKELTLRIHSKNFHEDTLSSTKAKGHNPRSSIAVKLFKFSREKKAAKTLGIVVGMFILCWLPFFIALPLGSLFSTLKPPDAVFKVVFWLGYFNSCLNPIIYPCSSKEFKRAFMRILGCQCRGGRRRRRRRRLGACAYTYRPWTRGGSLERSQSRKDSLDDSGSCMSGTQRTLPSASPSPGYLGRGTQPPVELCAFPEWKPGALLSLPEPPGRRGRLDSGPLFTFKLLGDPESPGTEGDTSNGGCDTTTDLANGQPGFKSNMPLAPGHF
Kind of assay: In vitro agonist potency towards Alpha-1B adrenergic receptor in rat spleen. The assay is classed as functional, tissue-based.

For assay [2], the target named is T2, Alpha-1A adrenergic receptor (Bos taurus, UniProt P18130).
T2 sequence (P18130 whole entry): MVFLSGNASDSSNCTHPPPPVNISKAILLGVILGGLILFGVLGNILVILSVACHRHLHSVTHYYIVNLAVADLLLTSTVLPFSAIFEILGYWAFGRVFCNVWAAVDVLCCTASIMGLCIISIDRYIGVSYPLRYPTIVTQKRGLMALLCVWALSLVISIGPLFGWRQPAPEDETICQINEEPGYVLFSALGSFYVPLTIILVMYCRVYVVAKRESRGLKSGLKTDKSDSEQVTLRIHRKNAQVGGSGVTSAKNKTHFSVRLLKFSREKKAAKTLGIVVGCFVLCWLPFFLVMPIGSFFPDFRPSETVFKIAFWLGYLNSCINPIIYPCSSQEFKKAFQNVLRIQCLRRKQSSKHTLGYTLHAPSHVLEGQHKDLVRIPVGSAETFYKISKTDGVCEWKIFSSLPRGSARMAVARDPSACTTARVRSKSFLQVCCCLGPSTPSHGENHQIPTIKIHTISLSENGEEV
The assay is described as follows: Binding affinity towards bovine clonal Alpha-1A adrenergic receptor. In short, it runs like this:
(§1)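 Radioligand binding to cloned receptors: bovine α1a for line 1 and rat α1d for line 2.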

The target in assay [3] is T3, Alpha-1A adrenergic receptor (Homo sapiens) (UniProt P35348).
T3 sequence (whole entry): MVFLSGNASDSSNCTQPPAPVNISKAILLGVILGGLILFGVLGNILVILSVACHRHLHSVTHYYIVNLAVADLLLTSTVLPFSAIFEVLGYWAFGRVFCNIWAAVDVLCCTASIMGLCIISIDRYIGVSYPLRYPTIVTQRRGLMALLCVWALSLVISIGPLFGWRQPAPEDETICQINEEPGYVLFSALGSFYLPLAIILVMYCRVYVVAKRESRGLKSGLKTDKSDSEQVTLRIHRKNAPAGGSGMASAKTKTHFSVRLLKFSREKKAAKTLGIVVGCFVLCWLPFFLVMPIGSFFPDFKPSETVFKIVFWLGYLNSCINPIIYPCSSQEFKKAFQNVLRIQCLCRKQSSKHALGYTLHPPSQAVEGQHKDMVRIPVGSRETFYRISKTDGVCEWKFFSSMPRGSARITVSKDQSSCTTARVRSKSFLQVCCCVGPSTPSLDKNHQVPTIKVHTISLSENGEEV
The assay is described as follows: Percent response towards alpha 1A adrenergic receptor in canine prostate using phenylephrine as control agonist. The assay is classed as functional, tissue-based. The following applies: Canis lupus familiaris; Prostate gland; target entry is the homologue from another species.

Assay [4] concerns the target T4, Alpha-1A adrenergic receptor (Rattus norvegicus) (UniProt P43140).
T4 sequence (whole entry): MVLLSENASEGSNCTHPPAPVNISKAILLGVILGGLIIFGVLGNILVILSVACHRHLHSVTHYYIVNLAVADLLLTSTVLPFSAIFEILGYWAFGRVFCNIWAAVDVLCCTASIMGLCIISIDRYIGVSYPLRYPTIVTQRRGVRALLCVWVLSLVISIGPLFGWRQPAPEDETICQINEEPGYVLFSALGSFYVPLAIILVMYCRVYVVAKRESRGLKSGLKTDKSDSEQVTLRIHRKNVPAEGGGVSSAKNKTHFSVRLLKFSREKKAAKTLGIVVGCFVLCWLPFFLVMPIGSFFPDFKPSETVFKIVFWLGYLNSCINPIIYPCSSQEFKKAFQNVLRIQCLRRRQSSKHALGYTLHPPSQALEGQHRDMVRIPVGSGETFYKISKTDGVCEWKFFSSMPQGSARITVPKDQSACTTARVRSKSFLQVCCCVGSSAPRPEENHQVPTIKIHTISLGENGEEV
Kind of assay: Percent response towards alpha 1A adrenergic receptor in rat vas deferens using phenylephrine as control agonist. The assay is classed as functional, tissue-based.

Assay [5] has as its target T5, Alpha-1D adrenergic receptor (Rattus norvegicus) (UniProt P23944).
T5 sequence (whole entry): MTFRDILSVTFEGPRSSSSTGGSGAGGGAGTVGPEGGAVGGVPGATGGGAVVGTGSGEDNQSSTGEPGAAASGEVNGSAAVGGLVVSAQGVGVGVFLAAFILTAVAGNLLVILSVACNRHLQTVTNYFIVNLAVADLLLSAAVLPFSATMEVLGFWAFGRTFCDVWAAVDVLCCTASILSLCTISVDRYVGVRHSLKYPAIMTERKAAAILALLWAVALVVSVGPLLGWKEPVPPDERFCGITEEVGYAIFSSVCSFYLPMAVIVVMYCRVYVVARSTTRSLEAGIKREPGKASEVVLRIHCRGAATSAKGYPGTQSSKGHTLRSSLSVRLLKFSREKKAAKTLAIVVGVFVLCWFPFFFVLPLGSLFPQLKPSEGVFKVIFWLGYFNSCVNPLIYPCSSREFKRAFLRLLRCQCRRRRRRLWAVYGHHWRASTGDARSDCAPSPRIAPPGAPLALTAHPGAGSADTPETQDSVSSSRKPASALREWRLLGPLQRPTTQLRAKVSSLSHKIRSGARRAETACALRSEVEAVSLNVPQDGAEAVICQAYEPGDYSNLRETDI
Kind of assay: Percent response towards alpha 1D adrenergic receptor in rat aorta using phenylephrine as control agonist. The assay is classed as functional, tissue-based.

Assay [6] deals with T6, Alpha-1D adrenergic receptor (Rattus norvegicus, UniProt P23944).
T6 sequence (P23944 whole entry): T5 sequence (whole entry)
Kind of assay: In vitro agonist potency towards Alpha-1D adrenergic receptor in rat aorta. The assay is classed as functional, tissue-based.

For assay [7], the target named is T6, Alpha-1D adrenergic receptor. Kind of assay: Binding affinity towards rat clonal Alpha-1D adrenergic receptor. In short, it runs like this: as §1
The target in assay [8] is T7, Alpha-1B adrenergic receptor (Mesocricetus auratus, UniProt P18841).
T7 sequence (P18841 whole entry): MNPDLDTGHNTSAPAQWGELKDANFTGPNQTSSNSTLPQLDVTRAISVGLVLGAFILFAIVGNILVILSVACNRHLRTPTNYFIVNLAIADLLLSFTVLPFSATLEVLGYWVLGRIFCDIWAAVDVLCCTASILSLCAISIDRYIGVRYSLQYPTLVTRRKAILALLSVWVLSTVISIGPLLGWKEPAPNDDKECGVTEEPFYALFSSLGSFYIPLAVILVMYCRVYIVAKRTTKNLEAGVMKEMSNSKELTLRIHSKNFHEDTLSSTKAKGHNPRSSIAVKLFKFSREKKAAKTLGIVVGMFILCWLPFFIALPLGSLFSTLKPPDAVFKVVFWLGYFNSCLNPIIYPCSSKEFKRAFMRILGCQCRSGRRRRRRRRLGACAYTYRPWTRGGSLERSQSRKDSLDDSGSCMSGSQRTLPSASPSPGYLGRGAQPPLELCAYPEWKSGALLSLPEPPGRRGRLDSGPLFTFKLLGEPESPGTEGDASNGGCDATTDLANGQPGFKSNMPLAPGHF
The assay is described as follows: Binding affinity towards hamster clonal Alpha-1B adrenergic receptor. The assay is classed as single protein.

SMILES strings stand for the structures.

With `CS(=O)(=O)Nc1c(O)ccc2c1CCC[C@H]2C1=NCCN1`, the EC50 is 186 nM in assay [1] and 1020 nM in assay [6]. The Ki in assay [2] is 17.4 nM; in assay [7], 1020 nM; in assay [8], 2820 nM. Also, the Emax worked out at 63% in assay [3], 78% in assay [4] and 103% in assay [5].

In turn, `CNC[C@H](O)c1cccc(O)c1` [PHENYLEPHRINE] showed a Ki in assay [2] of 933 nM. The Emax in assay [3], in assay [4] and in assay [5] was 100% throughout.

As to `NCC(O)c1ccc(O)c(O)c1` (single isomer, unassigned) [NOREPINEPHRINE], the figures for the Ki in assay [2] and in assay [8] were 447 nM and 263 nM, respectively. In addition, the values for the Emax in assay [3], in assay [4] and in assay [5] were 117%, 105% and 113%, respectively.

On to `CS(=O)(=O)Nc1c(O)ccc2c1CCC[C@@H]2C1=NCCN1`, for which the EC50 in assay [1] and in assay [6] was above 100000 nM in each case. Also, the Ki in assay [2] was 1450 nM; in assay [7], 2950 nM; in assay [8] it was 17400 nM. In addition, the Emax in assay [3] was 24%; in assay [4] it was 45%.

In the case of `Cc1cc(C(C)(C)C)c(O)c(C)c1CC1=NCCN1` [OXYMETAZOLINE], the Ki in assay [2] was 13.2 nM. Further, the Emax is 71% in assay [3], 80% in assay [4] and 83% in assay [5].

Take `CS(=O)(=O)Nc1c(O)ccc2c1CCCC2C1=NCCN1` (stereo not given): the Ki in assay [2] is 30.2 nM; in assay [7], 1350 nM; in assay [8] it was 2090 nM. In addition, the Emax in assay [3] is 91%; in assay [4], 108%; in assay [5] it was 100%. Moreover, the EC50 in assay [6] is 2570 nM.
